Data taken from ChEMBL document CHEMBL4406918, “Inhibitory Effects of Multivalent Polypeptides on the Proliferation and Metastasis of Breast Cancer Cells” (ACS Med Chem Lett, 2019).
Active and inactive are the calls of the source. The rule behind the calls is not given here.

Key:
4T1 [1] = assay: Antitumour activity against mouse 4T1 cells xenografted in BALB/c mouse assessed as increase in cytotoxic tumor cell death at 10 mg/kg administered intratumorally and measured after 24 days by H and E staining based inverted optical microscopic method; type: functional, organism-based
Outline: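 BALB/c mice bearing subcutaneous 4T1 tumours received 6 doses at 10 mg/kg body weight, matched for YSL monomer molar amount, with saline as control. Tumour sections were stained for H&E, CD31, Ki-67 and TUNEL. n = 5.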

4T1 [2] = assay: Induction of cell cycle arrest in mouse 4T1 cells assessed as accumulation at S phase at 10^-3 mM incubated for 24 hrs by PI staining based flow cytometric analysis (Rvb =42.35%); type: functional; settings: at 0.001 mM
4T1 [3] = assay: Induction of cell cycle arrest in mouse 4T1 cells assessed as accumulation at G0/G1 phase at 10^-3 mM incubated for 24 hrs by PI staining based flow cytometric analysis (reference value: 37.78%); type: functional
4T1 [4] = assay: Inhibition of metastasis in mouse 4T1 cells assessed as disruption in F-actin arrangement at 10^-5 mM incubated for 24 hrs by Hoechst 33342 staining based confocal laser scanning microscopic method; type: functional, cell-based
Outline: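 After 24 h treatment, 4T1 cells were stained with Alexa Fluor 488 phalloidin for F-actin and Hoechst 33342 for nuclei, then imaged by fluorescence microscopy to assess cytoskeleton and cell morphology.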

4T1 [5] = assay: Induction of apoptosis in mouse 4T1 cells assessed as early apoptotic cells at 10^-3 mM incubated for 24 hrs by Annexin V-FITC/PI based FACS analysis (reference value: 0.76%); type: functional
4T1 [6] = assay: Induction of apoptosis in mouse 4T1 cells assessed as late apoptotic cells at 10^-3 mM incubated for 24 hrs by Annexin V-FITC/PI based FACS analysis (reference value: 6.62%); type: functional
Erythrocyte = assay: Hemolytic activity in BALB/c mouse RBC at 3.2 mM incubated for 2 hrs by UV-Vis spectrophotometric analysis; type: ADME, cell-based; settings: 3200 µM
Outline: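 Hemolysis assay on red blood cells with dendrimers up to 3.2 mM. Result is expressed as hemolysis rate, with under 5% taken as acceptable.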

4T1 [7] = assay: Induction of apoptosis in mouse 4T1 cells assessed as viable cells at 10^-3 mM incubated for 24 hrs by Annexin V-FITC/PI based FACS analysis (reference value: 92.2%); type: functional; settings: 4T1, 24 h, read-out: Activity
4T1 [8] = assay: Inhibition of cell migration in mouse 4T1 cells assessed as migration frequency at 10^-5 mM incubated for 24 hrs by crystal violet staining based transwell assay relative to control; type: functional; design: scale not given: the % may be the effect or the level left
Outline: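 Transwell migration assay on 4T1 cells after 24 h treatment. Rate was quantified from cell numbers on the underside of the porous membrane. Mean ± SD, n = 3.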

4T1 [9] = assay: Antiinvasive activity in mouse 4T1 cells assessed as cell invasion rate at 10^-5 mM incubated for 24 hrs by crystal violet staining based matrigel invasion assay relative to control; settings: 4T1, 24 h
4T1 [10] = assay: Induction of cell cycle arrest in mouse 4T1 cells assessed as accumulation at G2/M phase at 10^-3 mM incubated for 24 hrs by PI staining based flow cytometric analysis (reference value: 19.82%); type: functional
4T1 [11] = assay: Inhibition of cell migration in mouse 4T1 cells assessed as wound closure rate at 10^-5 mM measured up to 36 hrs by inverted optical microscopic method based wound healing assay (reference value: 82%); type: functional; design: scale not given: the % may be the effect or the level left; settings: at 10 nM
4T1 [12] = assay: Inhibition of metastasis in mouse 4T1 cells assessed as formation of pseudopods at 10^-5 mM incubated for 24 hrs by SEM analysis; type: functional, cell-based
Outline: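 4T1 cells treated 24 h, then imaged by scanning electron microscopy for pseudopod formation. Dendrimers were tested at 0.2 mM and the reference at 10–5 mM.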

4T1 [13] = assay: Induction of cell death in mouse 4T1 cells incubated for 24 hrs by PI staining based inverted microscopic method; type: functional
Outline: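 Live–dead staining of 4T1 cells after 24 h exposure to 0.4 mM, read by PI staining. A 0.8 mM level was also examined.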

4T1 [14] = assay: Antiproliferative activity against mouse 4T1 cells incubated for 24 hrs by MTT assay; type: functional, cell-based; settings: 4T1, 24 h
Outline: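 MTT viability assay on 4T1 cells after 24 h treatment. Concentrations included 0.1 mM and 0.2 mM, and IC50 was taken from the viability curve. Mean ± SD, n = 6.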

4T1 [15] = assay: Induction of apoptosis in mouse 4T1 cells assessed as necrotic cells at 10^-3 mM incubated for 24 hrs by Annexin V-FITC/PI based FACS analysis (reference value: 0.47%); type: functional

Compound: CC(=O)O[C@H]1C(=O)[C@@]2(C)[C@H]([C@H](OC(=O)c3ccccc3)[C@]3(O)C[C@H](OC(=O)[C@H](O)[C@@H](NC(=O)c4ccccc4)c4ccccc4)C(C)=C1C3(C)C)[C@]1(OC(C)=O)CO[C@@H]1C[C@@H]2O [PACLITAXEL]
- Activity (4T1 [1]): Active
- Activity (4T1 [2]): 44.64%
- Activity (4T1 [3]): 42.35%
- inhibition (4T1 [4]): Active
- Activity (4T1 [5]): 0.77%
- Activity (4T1 [6]): 36.9%
- Activity (Erythrocyte): Non-Toxic
- viability at 1 µM (4T1 [7]): 61.7%
- Activity (4T1 [8]): 30%
- invasion rate at 0.01 µM (4T1 [9]): 34%
- Activity (4T1 [10]): 13.02%
- Activity (4T1 [11]): 43%
- inhibition (4T1 [12]): inactive
- Activity (4T1 [13]): Dose-dependent effect
- IC50 (4T1 [14]): 1000 nM
- Activity (4T1 [15]): 0.62%
